Data published in ChEMBL document CHEMBL3244425 (J Med Chem, 1979).

Columns and labels:
[1] = Fraction unbound in 22% albino mouse serum at 10 uM by equilibrium dialysis method in presence of diisopropyl fluorophosphate; assay type: ADME, cell-free
serum albumin = serum albumin (Homo sapiens, UniProt P02768); experiment: Binding affinity to human serum albumin at 10 uM after 12 to 20 hrs by scintillation spectrometry; assay type: ADME
Summary of the method: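 HSA as supplied (lipid under 10 mg/g), 1% (10 mg/mL) in 0.05 M buffer. Equilibrium dialysis against buffer for 12-20 h at room temperature, with 10 μM radiolabeled substrate. Free percentage is taken from the ratio of radioactivities on the two sides, then corrected for partial hydrolysis using TLC of ether extracts.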

[2] = Ratio of oxazepam level in brain to blood in albino mouse at 10 mg equivalent of oxazepam/kg after 1 min; assay type: ADME, tissue-based
[3] = Ratio of oxazepam level in brain to blood in albino mouse at 10 mg equivalent of oxazepam/kg after 30 mins; assay type: ADME, tissue-based; conditions: 0.5 h
[4] = Ratio of oxazepam level in brain to blood in albino mouse at 10 mg equivalent of oxazepam/kg after 5 mins; assay type: ADME, tissue-based
[5] = Ratio of oxazepam level in brain to blood in albino mouse at 10 mg equivalent of oxazepam/kg after 10 mins; assay type: ADME, tissue-based
Mus musculus [6] = experiment: Drug excretion in albino mouse assessed as unexcreted drug at 10 mg equivalent of oxazepam/kg after 100 to 150 hrs; assay type: ADME, organism-based; conditions: in vivo
[7] = Ratio of oxazepam level in brain to blood in albino mouse at 10 mg equivalent of oxazepam/kg after 3 mins; assay type: ADME, tissue-based; conditions: 0.05 h
[8] = Ratio of oxazepam level in brain to blood in albino mouse at 10 mg equivalent of oxazepam/kg after 40 mins; assay type: ADME, tissue-based
[9] = Ratio of oxazepam level in brain to blood in albino mouse at 10 mg equivalent of oxazepam/kg after 6 mins; assay type: ADME, tissue-based; conditions: 0.1 h
Mus musculus [10] = experiment: Drug excretion in albino mouse assessed as unexcreted drug at 10 mg equivalent of oxazepam/kg after 150 hrs; assay type: ADME, organism-based; conditions: in vivo
[11] = Ratio of oxazepam level in brain to blood in albino mouse at 10 mg equivalent of oxazepam/kg after 20 mins; assay type: ADME, tissue-based
[12] = Ratio of oxazepam level in brain to blood in albino mouse at 10 mg equivalent of oxazepam/kg after 12 mins; assay type: ADME, tissue-based; conditions: 0.2 h
[13] = Ratio of oxazepam level in brain to blood in albino mouse at 15 mg equivalent of oxazepam/kg after 6 mins; assay type: ADME, tissue-based; conditions: 0.1 h
[14] = Ratio of oxazepam level in brain to blood in albino mouse at 15 mg equivalent of oxazepam/kg after 20 mins; assay type: ADME, tissue-based
[15] = Ratio of oxazepam level in brain to blood in albino mouse at 15 mg equivalent of oxazepam/kg after 3 mins; assay type: ADME, tissue-based; conditions: 0.05 h
[16] = Ratio of oxazepam level in brain to blood in albino mouse at 15 mg equivalent of oxazepam/kg after 1 min; assay type: ADME, tissue-based
[17] = Ratio of oxazepam level in brain to blood in albino mouse at 15 mg equivalent of oxazepam/kg after 12 mins; assay type: ADME, tissue-based; conditions: 0.2 h
[18] = Ratio of oxazepam level in brain to blood in albino mouse at 15 mg equivalent of oxazepam/kg after 40 mins; assay type: ADME, tissue-based
[19] = Ratio of oxazepam level in brain to blood in albino mouse at 10 mg equivalent of oxazepam/kg after 2 mins; assay type: ADME, tissue-based
[20] = Ratio of oxazepam level in brain to blood in albino mouse at 5 mg equivalent of oxazepam/kg after 2 mins; assay type: ADME, tissue-based
[21] = Ratio of oxazepam level in brain to blood in albino mouse at 5 mg equivalent of oxazepam/kg after 40 mins; assay type: ADME, tissue-based
[22] = Ratio of oxazepam level in brain to blood in albino mouse at 5 mg equivalent of oxazepam/kg after 5 mins; assay type: ADME, tissue-based
[23] = Ratio of oxazepam level in brain to blood in albino mouse at 5 mg equivalent of oxazepam/kg after 20 mins; assay type: ADME, tissue-based
[24] = Ratio of oxazepam level in brain to blood in albino mouse at 5 mg equivalent of oxazepam/kg after 10 mins; assay type: ADME, tissue-based
Mus musculus [25] = experiment: Drug excretion in albino mouse assessed as unexcreted drug at 5 mg equivalent of oxazepam/kg after 150 hrs; assay type: ADME, organism-based; conditions: in vivo
[26] = Ratio of oxazepam level in brain to blood in albino mouse at 5 mg equivalent of oxazepam/kg after 1 min; assay type: ADME, tissue-based
[27] = Ratio of oxazepam level in brain to blood in albino mouse at 5 mg equivalent of oxazepam/kg after 3 mins; assay type: ADME, tissue-based; conditions: 0.05 h
Mus musculus [28] = experiment: Drug excretion in albino mouse assessed as unexcreted drug at 5 mg equivalent of oxazepam/kg after 96 hrs; assay type: ADME, organism-based; conditions: in vivo
Mus musculus [29] = experiment: Drug excretion in albino mouse assessed as unexcreted drug at 10 mg equivalent of oxazepam/kg after 96 hrs; assay type: ADME, organism-based; conditions: in vivo

Sequence of serum albumin (P02768 whole entry): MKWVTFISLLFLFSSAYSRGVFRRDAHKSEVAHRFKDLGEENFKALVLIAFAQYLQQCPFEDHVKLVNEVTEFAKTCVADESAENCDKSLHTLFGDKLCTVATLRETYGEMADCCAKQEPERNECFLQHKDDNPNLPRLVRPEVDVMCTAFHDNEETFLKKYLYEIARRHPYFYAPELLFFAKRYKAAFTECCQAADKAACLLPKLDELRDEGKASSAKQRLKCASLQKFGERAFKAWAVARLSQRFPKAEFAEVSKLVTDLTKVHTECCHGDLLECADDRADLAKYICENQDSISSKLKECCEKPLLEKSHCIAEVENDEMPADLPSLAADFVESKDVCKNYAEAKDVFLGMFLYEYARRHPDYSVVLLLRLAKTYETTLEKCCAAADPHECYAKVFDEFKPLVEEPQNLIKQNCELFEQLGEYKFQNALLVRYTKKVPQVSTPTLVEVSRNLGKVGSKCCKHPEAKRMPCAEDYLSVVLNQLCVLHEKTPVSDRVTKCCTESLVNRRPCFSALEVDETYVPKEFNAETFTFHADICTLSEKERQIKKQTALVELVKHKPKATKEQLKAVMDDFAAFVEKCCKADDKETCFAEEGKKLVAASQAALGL

CCC(CC)C(=O)OC1N=C(c2ccccc2)c2cc(Cl)ccc2NC1=O (stereo not given) gave a fraction unbound at 10 µM [1] of 0.038 and a fraction unbound at 10 µM (serum albumin) of 0.06.
CC(=O)OC1N=C(c2ccccc2)c2cc(Cl)ccc2NC1=O (stereo not given) showed a fraction unbound at 10 µM [1] of 0.285 and a fraction unbound at 10 µM (serum albumin) of 0.246.
CCCC(=O)OC1N=C(c2ccccc2)c2cc(Cl)ccc2NC1=O (stereo not given) showed a fraction unbound at 10 µM [1] of 0.149 and a fraction unbound at 10 µM (serum albumin) of 0.089.
Work on CC(C)C(=O)OC1N=C(c2ccccc2)c2cc(Cl)ccc2NC1=O (stereo not given) yielded a fraction unbound at 10 µM [1] of 0.147 and a fraction unbound at 10 µM (serum albumin) of 0.078.
COC(=O)CCC(=O)OC1N=C(c2ccccc2)c2cc(Cl)ccc2NC1=O (stereo not given) showed a fraction unbound at 10 µM [1] of 0.299 and a fraction unbound at 10 µM (serum albumin) of 0.172.
O=C(CCCc1ccccc1)OC1N=C(c2ccccc2)c2cc(Cl)ccc2NC1=O (stereo not given) showed a fraction unbound at 10 µM [1] of 0.102 and a fraction unbound at 10 µM (serum albumin) of 0.034.
Work on O=C(CCc1ccccc1)OC1N=C(c2ccccc2)c2cc(Cl)ccc2NC1=O (stereo not given) yielded a fraction unbound at 10 µM (serum albumin) of 0.052.
With CC(Cc1ccccc1)C(=O)OC1N=C(c2ccccc2)c2cc(Cl)ccc2NC1=O (stereo not given) the fraction unbound at 10 µM [1] was 0.111 and the fraction unbound at 10 µM (serum albumin) was 0.051.
Work on CC(=O)OC1N=C(c2ccccc2)c2cc(Cl)ccc2N[14C]1=O (stereo not given) yielded a Ratio [2] of 4, a Ratio [3] of 4 and a Ratio [4] of 2. It also gave a Ratio [5] of 2.4, a Drug recovery (Mus musculus [6]) of 0% and a Ratio [7] of 3.4.
In the case of CCC(=O)OC1N=C(c2ccccc2)c2cc(Cl)ccc2N[14C]1=O (stereo not given), the Ratio [2] is reported as 3.8, the Ratio [8] is reported as 2.8 and the Ratio [9] is reported as 3. It also gave a Drug recovery (Mus musculus [10]) of 19%, a Ratio [11] of 2.8 and a Ratio [12] of 2.4. The Ratio [7] was 2.
Compound CCCC(=O)OC1N=C(c2ccccc2)c2cc(Cl)ccc2N[14C]1=O (stereo not given) has a Ratio [13] of 0.4, a Ratio [14] of 1.4 and a Ratio [15] of 0.3. For the same compound, the Ratio [16] was 0.2, the Ratio [17] was 0.8 and the Ratio [18] was 2.
Compound CCC(CC)C(=O)OC1N=C(c2ccccc2)c2cc(Cl)ccc2N[14C]1=O (stereo not given) has a Ratio [3] of 1.4, a Ratio [19] of 0.7 and a Ratio [4] of 0.6. For the same compound, the Ratio [8] was 1.7, the Ratio [5] was 1 and the Ratio [11] was 1.1.
For CC(C)C(=O)OC1N=C(c2ccccc2)c2cc(Cl)ccc2N[14C]1=O (stereo not given), the Ratio [20] was 0.7, the Ratio [21] was 2.3 and the Ratio [22] was 1.2. For the same compound, the Ratio [23] was 1.9 and the Ratio [24] was 1.8.
Work on O=C(CCCc1ccccc1)OC1N=C(c2ccccc2)c2cc(Cl)ccc2N[14C]1=O (stereo not given) yielded a Ratio [21] of 0.9, a Ratio [22] of 0.3 and a Ratio [23] of 1. For the same compound, the Ratio [24] was 0.4, the Drug recovery (Mus musculus [25]) was 38% and the Ratio [26] was 0.5. The Ratio [27] was 0.5.
In the case of O=C(CCc1ccccc1)OC1N=C(c2ccccc2)c2cc(Cl)ccc2N[14C]1=O (stereo not given), the Drug recovery (Mus musculus [28]) is reported as 26%, the Ratio [21] is reported as 2.2 and the Ratio [22] is reported as 0.5. For the same compound, the Ratio [23] was 1.4, the Ratio [24] was 0.5 and the Ratio [26] was 0.6. It also gave a Ratio [27] of 0.4.
For CC(C)CC(=O)OC1N=C(c2ccccc2)c2cc(Cl)ccc2NC1=O (stereo not given), the fraction unbound at 10 µM [1] was 0.067 and the fraction unbound at 10 µM (serum albumin) was 0.093.
CC(C)(C)C(=O)OC1N=C(c2ccccc2)c2cc(Cl)ccc2N[14C]1=O (stereo not given) gave a Ratio [3] of 2.5, a Drug recovery (Mus musculus [29]) of 7% and a Ratio [4] of 2. The Ratio [5] was 2.2, the Ratio [11] was 2 and the Ratio [7] was 1.7.
CC(C)(Cc1ccccc1)C(=O)OC1N=C(c2ccccc2)c2cc(Cl)ccc2NC1=O (stereo not given) showed a fraction unbound at 10 µM [1] of 0.113 and a fraction unbound at 10 µM (serum albumin) of 0.022.
Work on CC(Cc1ccccc1)C(=O)OC1N=C(c2ccccc2)c2cc(Cl)ccc2N[14C]1=O (single isomer, unassigned; (+)) yielded a Drug recovery (Mus musculus [25]) of 34%.
Work on CC(Cc1ccccc1)C(=O)OC1N=C(c2ccccc2)c2cc(Cl)ccc2N[14C]1=O (single isomer, unassigned; (-)) yielded a Ratio [21] of 2.1, a Ratio [22] of 1.1 and a Ratio [23] of 2. The Ratio [24] was 1.6 and the Ratio [27] was 0.3.
